Experimental data reported in ChEMBL document CHEMBL3751740, “New MKLP-2 inhibitors in the paprotrain series: Design, synthesis and biological evaluations” (Bioorg Med Chem, 2016).

Experiments:
[1] = biological target: T1, Kinesin-like protein KIF11 (Homo sapiens) (UniProt P52732); assay: Inhibition of porcine brain microtubule-stimulated human recombinant GST-tagged Eg5 ATPase activity at 1 mM by microplate reader in presence of Mg2+ ATP relative to control
T1 sequence (whole entry): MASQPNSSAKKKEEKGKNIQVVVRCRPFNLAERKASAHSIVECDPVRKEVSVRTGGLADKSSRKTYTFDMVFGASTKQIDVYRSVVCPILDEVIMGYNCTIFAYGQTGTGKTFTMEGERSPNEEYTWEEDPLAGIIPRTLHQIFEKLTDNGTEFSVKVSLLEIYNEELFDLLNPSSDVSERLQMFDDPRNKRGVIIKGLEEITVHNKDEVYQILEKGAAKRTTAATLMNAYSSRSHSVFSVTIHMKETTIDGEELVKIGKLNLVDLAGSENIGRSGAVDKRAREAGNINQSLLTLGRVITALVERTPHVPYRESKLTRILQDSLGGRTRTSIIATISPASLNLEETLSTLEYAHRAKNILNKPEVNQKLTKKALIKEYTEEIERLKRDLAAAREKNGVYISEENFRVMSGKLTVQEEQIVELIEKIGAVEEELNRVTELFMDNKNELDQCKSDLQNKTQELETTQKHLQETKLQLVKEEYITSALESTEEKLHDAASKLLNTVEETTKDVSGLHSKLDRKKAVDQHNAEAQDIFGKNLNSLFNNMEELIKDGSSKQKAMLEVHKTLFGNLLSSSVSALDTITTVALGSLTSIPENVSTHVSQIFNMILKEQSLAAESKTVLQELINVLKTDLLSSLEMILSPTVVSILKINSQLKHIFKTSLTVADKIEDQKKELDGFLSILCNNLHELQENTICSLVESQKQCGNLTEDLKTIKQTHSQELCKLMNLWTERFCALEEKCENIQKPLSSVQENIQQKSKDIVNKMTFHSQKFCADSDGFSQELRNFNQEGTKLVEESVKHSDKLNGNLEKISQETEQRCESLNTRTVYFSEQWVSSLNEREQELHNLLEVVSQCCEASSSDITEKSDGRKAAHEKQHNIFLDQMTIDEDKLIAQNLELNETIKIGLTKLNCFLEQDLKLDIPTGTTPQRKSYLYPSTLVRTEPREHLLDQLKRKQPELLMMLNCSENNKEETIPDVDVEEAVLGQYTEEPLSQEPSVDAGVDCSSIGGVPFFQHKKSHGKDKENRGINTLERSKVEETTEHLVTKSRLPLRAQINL
How it was run: (§1)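 Motor domain at 15 µM final, in 7.5 mM PIPES-NaOH pH 7.0 with […], 10 µM Taxol, ELIPA 1 and 2 reagents and 1.25 mg/mL microtubules. AMP-PNP, a slowly hydrolysable ATP analog and general ATPase inhibitor, tested at 1 mM. Reaction started with 1 mM Mg2+ATP at 22 °C and read kinetically at 360 nm. Run in triplicate.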

[2] = biological target: T2, Chromosome-associated kinesin KIF4A (Homo sapiens) (UniProt O95239); assay: Inhibition of porcine brain microtubule-stimulated human recombinant GST-tagged Kif4A ATPase activity at 1 mM by microplate reader in presence of Mg2+ ATP relative to control; how it was run: as §1
T2 sequence (whole entry): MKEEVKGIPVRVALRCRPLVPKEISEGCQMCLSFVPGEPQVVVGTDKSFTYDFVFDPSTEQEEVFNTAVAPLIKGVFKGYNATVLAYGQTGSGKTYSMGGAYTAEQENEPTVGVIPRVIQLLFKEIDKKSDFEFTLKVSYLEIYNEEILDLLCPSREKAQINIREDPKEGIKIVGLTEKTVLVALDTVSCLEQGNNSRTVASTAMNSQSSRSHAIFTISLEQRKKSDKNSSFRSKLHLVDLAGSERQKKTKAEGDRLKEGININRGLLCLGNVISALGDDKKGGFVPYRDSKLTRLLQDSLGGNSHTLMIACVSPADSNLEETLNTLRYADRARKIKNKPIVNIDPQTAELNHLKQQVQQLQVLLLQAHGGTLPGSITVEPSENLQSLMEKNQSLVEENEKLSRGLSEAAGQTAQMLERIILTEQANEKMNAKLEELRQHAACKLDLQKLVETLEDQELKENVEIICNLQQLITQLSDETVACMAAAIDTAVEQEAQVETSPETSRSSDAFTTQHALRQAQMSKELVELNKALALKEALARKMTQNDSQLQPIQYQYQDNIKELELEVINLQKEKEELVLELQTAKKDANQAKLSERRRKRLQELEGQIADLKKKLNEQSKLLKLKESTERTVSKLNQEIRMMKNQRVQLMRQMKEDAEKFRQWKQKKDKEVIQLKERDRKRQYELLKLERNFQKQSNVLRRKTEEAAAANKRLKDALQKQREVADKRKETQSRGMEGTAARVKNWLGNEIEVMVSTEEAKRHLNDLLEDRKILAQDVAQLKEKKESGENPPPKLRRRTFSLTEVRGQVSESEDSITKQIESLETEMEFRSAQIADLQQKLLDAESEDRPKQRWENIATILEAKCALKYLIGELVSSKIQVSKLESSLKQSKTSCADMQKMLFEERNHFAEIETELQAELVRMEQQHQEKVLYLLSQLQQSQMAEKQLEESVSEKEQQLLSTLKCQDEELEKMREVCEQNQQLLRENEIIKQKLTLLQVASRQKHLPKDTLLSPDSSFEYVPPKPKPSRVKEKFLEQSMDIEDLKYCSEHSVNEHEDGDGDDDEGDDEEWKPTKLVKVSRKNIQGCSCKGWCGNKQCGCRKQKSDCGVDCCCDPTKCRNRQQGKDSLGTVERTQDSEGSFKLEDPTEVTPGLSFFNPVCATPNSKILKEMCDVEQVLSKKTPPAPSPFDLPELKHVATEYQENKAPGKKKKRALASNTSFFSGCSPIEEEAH

[3] = Growth inhibition of human HCT116 cells incubated for 4 days by WST-1 assay; format: functional; details: HCT-116, 96 h
How it was run: (§2)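 Cells were kept at 37 °C under 5% CO2 and plated on day 0 at 500–5000 cells/well. On day 1 they received ten concentrations from 0.0025 to 50 µM (final), in triplicate. On day 4 WST-1 was added, followed by 30 min–4 h incubation and absorbance at 450 nm. GI50 is the concentration killing 50% of cells.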

HT-29 = assay: Growth inhibition of human HT-29 cells incubated for 4 days by WST-1 assay; format: functional; details: HT-29, 96 h; how it was run: as §2
HepG2 = assay: Growth inhibition of human HepG2 cells incubated for 4 days by WST-1 assay; format: functional; details: HepG2, 96 h; how it was run: as §2
[4] = Growth inhibition of human MIAPaCa2 cells incubated for 4 days by WST-1 assay; format: functional; details: MIA PaCa-2, 96 h; how it was run: as §2
MDA-MB-231 = assay: Growth inhibition of human MDA-MB-231 cells incubated for 4 days by WST-1 assay; format: functional; details: MDA-MB-231, 96 h; how it was run: as §2
NCI-H460 = assay: Growth inhibition of human NCI-H460 cells incubated for 4 days by WST-1 assay; format: functional; details: NCI-H460, 96 h; how it was run: as §2

Row | GI50 (HT-29) [µM] | GI50 (HepG2) [µM] | GI50 (MDA-MB-231) [µM] | GI50 (NCI-H460) [µM] | SMILES | inhibition [1] [%] | inhibition [2] [%] | GI50 [3] [µM] | GI50 [4] [µM]
1 |  |  |  |  | Nc1ncnc2c1ncn2[C@@H]1O[C@H](COP(=O)(O)OP(=O)(O)NP(=O)(O)O)[C@@H](O)[C@H]1O | > 30 | > 30 |  | 
2 | 26.2 | > 50 | 16.8 | 8.2 | COc1ccc2[nH]cc(/C(C#N)=C/c3cccnc3)c2c1 |  |  | 32.2 | 5.5
